In the EternaBench riboswitch data:

Test system: MS2 coat protein
Assay: apparent Kd, MS2 coat protein; higher = weaker binding; RNA-MaP array; FMN 200 µM where present
Procedure, shortened: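 Stalled E. coli RNA polymerase transcribed the designs on Illumina sequencing-chip clusters. SNAP-549-labelled MS2 coat protein was titrated from 0.7 or 1.5 nM, doubling to 3 µM, without and then with constant ligand, in 100 mM Tris-HCl pH 7.5, 80 mM KCl, 4 mM MgCl2, BSA, DTT, yeast tRNA and Tween-20. Per-cluster binding curves were fitted to green signal normalised to red-channel RNA signal and control-cluster median Fmax. The apparent Kd is the median of the filtered fits.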

[1] = designed as: OFF switch for flavin mononucleotide, no ligand
[2] = ligand present: flavin mononucleotide, designed as: OFF switch for flavin mononucleotide
[3] = designed as: ON switch for flavin mononucleotide, no ligand
[4] = ligand present: flavin mononucleotide, designed as: ON switch for flavin mononucleotide

GGGCCCGGAGGAUAUACAUGAGGAUCACCCAUGUAUUUGGGCCCUAUUGGGCCCGGGUGUAGAAGGCCGGGUUU
apparent Kd [1]: 15.7 nM | apparent Kd [2]: 21.4 nM

GCCAGAGCAGGAUAUUCAAUAAUCCACAUGAGGAUCACCCAUGUCUAGCGAAAGCUAGAGGGAGAAGGGCUCUGGC
apparent Kd [1]: 79.3 nM | apparent Kd [2]: 33.7 nM

UGUUGUAUUACAGGAUAUCUAGUAUUUUUAAUUAGAGAAGGGUAUUCACAUGAGGAUCACCCAUGUAUAUACGAGGAAGUUGUG
apparent Kd [3]: 43.3 nM | apparent Kd [4]: 43.1 nM

UUUUUGUGAGGAUAUCAGUAGUAAAUAAAUAAAAUUACUACUGAGAAGGCACAUGAGGAUCACCCAUGUUUUUU
apparent Kd [1]: 40.4 nM | apparent Kd [2]: 95.1 nM

UGCAUGCUAGGAUAUACGAAACAUUAGGGUUCUUUGUAUGAACAUGAGGAUCACCCAUGUAGAAGGAGCGUGCU
apparent Kd [1]: 117 nM | apparent Kd [2]: 296 nM

ACAACAGGCAGAGGAUAUGACUGGGUAGGAGUAACAUGAGGAUCACCCAUGUUAGAAGGCUGCGUCAAACAGCGAAAGGUACGC
apparent Kd [1]: 52.4 nM | apparent Kd [2]: 91.6 nM

CCUCCCUGAGGAUAUCCACCCUCAUACAUGAGGAUCACCCAUGUUCAACCCUGGGUUCCCGGAGAAGGCAGAUUUC
apparent Kd [1]: 115 nM | apparent Kd [2]: 134 nM

GGGCCCGGUGUGAGGAUAUGCCCGGGUAAAUUUGGGCAGAAGGCACAUGAGGAUCACCCAUGUAAGCCGGGCCC
apparent Kd [1]: 13.9 nM | apparent Kd [2]: 13.8 nM

UUGCCUCGGAACAUGAGGAUCACCCAUGUGCUGCGGGCAACGUAGGAUAUGAUGGUACGCUACCAUCAGAAGGAUGAUGGUACC
apparent Kd [3]: 4.98 nM | apparent Kd [4]: 5.29 nM

GGUUAAUGCAAGGAUAUGCUAUUAUUUUAUUUUGCAGAAGGUGCAACAUGAGGAUCACCCAUGUUGGAGGGUUU
apparent Kd [1]: 19.8 nM | apparent Kd [2]: 26.1 nM

AAGUAUAAGGGCAUUAAACAUGAGGAUCACCCAUGUACAAUAGAGGAUAUGCAUUUUGGUUUAGAGUAGAAGGUUAGAGAAAAU
apparent Kd [1]: 28.2 nM | apparent Kd [2]: 33.5 nM

AAAAAACAUGAGGAUCACCCAUGUCAGGAUAUACGAUAAAAAAAAAAAAAAAAAAAAUGUAGAAGGGACAAAAA
apparent Kd [1]: 78.3 nM | apparent Kd [2]: 73.9 nM

AAUAUGAGCUGGUUUAAAUCCGAAACAUGAGGAUCACCCAUGUAGGAUAUCAGCACGAUAAGUGCUGAGAAGGACAUCCAGCUC
apparent Kd [1]: 15.6 nM | apparent Kd [2]: 15 nM

AAAUAGGUAGGAUAUACAUGGAUAUACAUUCAUGUGGACCUACAUGAGGAUCACCCAUGUAGAAGGACCUAGUA
apparent Kd [1]: 40.2 nM | apparent Kd [2]: 43.7 nM

UAAAGCGUAGAUAAUUAUGUUACAUGAGGAUCACCCAUGUCAUAGGAUAUGCAGUGGAAUACACUGCAGAAGGAUGAAUCGCAG
apparent Kd [1]: 24.9 nM | apparent Kd [2]: 33.3 nM

AUAAACCUAGGAUAUACAUGAGGAUCACCCAUGUAAGGGCAAUGCCCAUGCUCCUCAUGUAGAAGGAGGAGCAG
apparent Kd [1]: 21.8 nM | apparent Kd [2]: 25.5 nM

CUGACGAUGUAAGGAUAUGCUGAGGAUAACUCAGCAGAAGGUACAUGAGGAUCACCCAUGUAACGUCAGAAUAAUAAUAAUAAU
apparent Kd [1]: 12.6 nM | apparent Kd [2]: 23.1 nM

GUCAGCUCGUGAGGAUAUACAACACUGCUUCGGCAGUGUAUUAAGUUCACAUGAGGAUCACCCAUGUAGAAGGCACGAGCUGAU
apparent Kd [1]: 5.56 nM | apparent Kd [2]: 6.8 nM

UCGGCGCGAGGAUAUACGUUUGCUUUUUUGUGUCGUUGCGUACAUGAGGAUCACCCAUGUAGAAGGCGCGCCGC
apparent Kd [1]: 17.5 nM | apparent Kd [2]: 83.6 nM

AAAUUCCUCACAGGAUAUCCUACAUGAGGAUCACCCAUGUACUAACUGAGCGAAUUGCAACAAAAGGAGAAGGGUGAGGUGAAG
apparent Kd [3]: 31.5 nM | apparent Kd [4]: 6.35 nM

AACAUGGUGCAGGAUAUCCAACAUAUCGCGAGAGGAGAAGGGUACACAUGAGGAUCACCCAUGUGUGGUCUGUU
apparent Kd [1]: 29.3 nM | apparent Kd [2]: 223 nM

GCAAAGCCUGACAUGAGGAUCACCCAUGUUAGAUUGUUAUGUCAGGAUAUUGUCUAGCAACUAGACAAGAAGGGAUGCUCUGCC
apparent Kd [3]: 377 nM | apparent Kd [4]: 194 nM

AUCUAGUCAGGAUAUCGUACAAUAUGGAAAACAUAGAGGUACGAGAAGGGACAUGAGGAUCACCCAUGUAAAAC
apparent Kd [1]: 36.2 nM | apparent Kd [2]: 38 nM

UUAAAUCAUGUAGGAUAUGCAUGGCGAAGCUACGCAGAAGGACAUGAGGAUCACCCAUGUUAUAGCUUCCAAGUUAGGAGGCAA
apparent Kd [1]: 85.7 nM | apparent Kd [2]: 191 nM

CAGUACAGAGGAUAUACAUGAGGAUCACCCAUGUGUUUCAGCUAGGAGACUAGCGAGUGUAGAAGGCUGUACUG
apparent Kd [1]: 37.4 nM | apparent Kd [2]: 360 nM

CGGCCAUAUCGAGGAUAUAAGUCUAGGACAUGAGGAUCACCCAUGUAUGUCUUAGAAGGCGAUAUGGCCAGCCUGUUACAGGCA
apparent Kd [3]: 28.9 nM | apparent Kd [4]: 5.83 nM

CGAUAUAUGAAGGGCGAAAGCCCACAUGAGGAUCACCCAUGUAGAAGGCGAGCCGCAACGCGGCUCGAGGAUAUAUAGUAUACA
apparent Kd [1]: 7.24 nM | apparent Kd [2]: 8.52 nM

AGUGCUAUGUAGAAGGCAGAUCUGAUUCAGAUCUGAGGAUAUACAUGAGGAUCACCCAUGUUAUGCACCAGCACGAGAGUGCAA
apparent Kd [1]: 8.2 nM | apparent Kd [2]: 17.5 nM
